Type in all cases: cell-based
In data set [1] the target is Nuclear receptor subfamily 4 group A member 2 (Homo sapiens) (UniProt P43354). The data set is described as follows: Modulation of full length human Nurr1 expressed in HEK293T cells co-transfected with RXRalpha and luciferase reporter plasmid harboring NBRE response element assessed as increase in luciferase activity incubated for 18 hrs by luciferase reporter gene assay. The following applies: filed as modulator, dose 0.01-1 µM. In short, it runs like this: (§1)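 Full-length Nurr1 plasmid, alone (2 μg) or 1 μg plus full-length RXRα (1 μg), cotransfected with 3xNBRE- or 3xNurRE-luciferase reporter (6 μg) using Lipofectamine 2000, 18 h. Cells replated at 10,000/well for 4 h. Four ligand concentrations, or vehicle (water, ethanol or DMSO), added in quadruplicate for 18 h. Luciferase read. Fold change vs vehicle, mean ± s.e.m., one-way ANOVA vs vehicle.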

Data set [2] has the same target. The data set can be described thus: Modulation of full length human Nurr1 expressed in SKNBE(2) cells co-transfected with luciferase reporter plasmid harboring NBRE response element assessed as increase in luciferase activity incubated for 18 hrs by luciferase reporter gene assay. The following applies: SKNBE2, filed as modulator, dose 0.01-1 µM. In short, it runs like this: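 Transfection of SK-N-BE(2)-C cells (1:1 EMEM/F12, 10% FBS, 37°C, 5% CO2) used full-length Nurr1 alone (2 μg, no RXRα) with 3xNBRE- or 3xNurRE-luciferase reporter (6 μg) for 18 h. Cells were replated at 10,000/well for 4 h, then exposed to ligand or vehicle in quadruplicate for 18 h. Luminescence was expressed as fold over vehicle, as mean ± s.e.m. (n=4) from 2 independent experiments, one-way ANOVA against vehicle.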
(Reporter assays use an easily measured gene product as a stand-in for the process of interest.)

For data set [3] the target is unchanged. The data set can be described thus: Modulation of full length human Nurr1 expressed in HEK293T cells co-transfected with luciferase reporter plasmid harboring NurRE response element assessed as increase in luciferase activity incubated for 18 hrs by luciferase reporter gene assay. Particulars: filed as modulator, dose 0.01-1 µM. Put shortly: as §1
Data set [4] has as its system HEK-293T. The data set is described as follows: Cytotoxicity in human HEK293T cells assessed as reduction in cell viability at 0.01 to 1 uM incubated for 18 hrs by Cell Titer-Glo assay. The following applies: dose 0.01-1 µM. In short, it runs like this:
(§2)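 Cells seeded at 1.5 million per 10-cm dish. Next day they were replated at 10,000 cells/well and rested 4 h. Ligand or vehicle (water, ethanol or DMSO, by ligand) was added in dose-response format in quadruplicate. After 18 h, viability was read by CellTiter-Glo luminescence. Data are mean ± s.e.m., generally representative of 2 independent experiments. One-way ANOVA versus vehicle.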
A general note: ATP-based viability assays read luminescence as a measure of living cells.

For data set [5], the target named is Nuclear receptor subfamily 4 group A member 2 (Homo sapiens) (UniProt P43354). The data set can be described thus: Modulation of full length human Nurr1 expressed in HEK293T cells co-transfected with RXRalpha and luciferase reporter plasmid harboring NurRE response element assessed as increase in luciferase activity incubated for 18 hrs by luciferase reporter gene assay. Particulars: filed as modulator, dose 0.01-1 µM. In short, it runs like this:
as §1

In data set [6] the test system is PC-12. The data set is described as follows: Cytotoxicity in rat PC-12 cells assessed as reduction in cell viability at 0.01 to 1 uM incubated for 18 hrs by Cell Titer-Glo assay. Particulars: pc-12, 18 h, dose 0.01-1 µM. Put shortly:
as §2

Data set [7] concerns PC-12. The data set is described as follows: Modulation of Gal4-fused VP16 expressed in PC12 cells co-transfected with UAS repoter gene assessed as increase in luciferase activity at 0.01 to 1 uM incubated for 18 hrs by luciferase reporter gene assay. The following applies: Human alphaherpesvirus 2, filed as modulator, dose 0.01-1 µM. Put shortly: (§3)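 Cells in 10-cm dishes were transfected with Gal4-VP16 expression plasmid (2 μg) plus 5xUAS-luciferase reporter (2 μg) for 18 h. They were replated at 10,000 cells/well for 4 h, then given ligand or vehicle (water, ethanol or DMSO) in quadruplicate for 18 h. Luciferase was read with Britelite Plus. Fold change is versus vehicle-treated cells, with one-way ANOVA versus vehicle.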

Data set [8] relates to HEK293T. The data set is described as follows: Modulation of Gal4-fused VP16 expressed in HEK293T cells co-transfected with UAS repoter gene assessed as increase in luciferase activity at 0.01 to 1 uM incubated for 18 hrs by luciferase reporter gene assay. Particulars: Human alphaherpesvirus 2, filed as modulator, dose 0.01-1 µM. Put shortly: as §3
Data set [9] has as its target Nuclear receptor subfamily 4 group A member 2 (Homo sapiens) (UniProt P43354). The data set is described as follows: Modulation of full length human Nurr1 expressed in HEK293T cells co-transfected with luciferase reporter plasmid harboring NBRE response element assessed as increase in luciferase activity incubated for 18 hrs by luciferase reporter gene assay. Particulars: filed as modulator, dose 0.01-1 µM. Put shortly: as §1

Data set [10] shares this target. The data set is described as follows: Modulation of full length human Nurr1 expressed in SKNBE(2) cells co-transfected with RXRalpha and luciferase reporter plasmid harboring NBRE response element assessed as increase in luciferase activity incubated for 18 hrs by luciferase reporter gene assay. Particulars: SKNBE2, filed as modulator, dose 0.01-1 µM. Put shortly: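 SK-N-BE(2)-C cells were kept in 1:1 EMEM/F12 with 10% FBS at 37°C and 5% CO2. They were cotransfected with full-length Nurr1 (1 μg), full-length RXRα (1 μg) and 3xNBRE- or 3xNurRE-luc reporter (6 μg) for 18 h, replated at 10,000 cells/well for 4 h, and then treated with ligand or vehicle in quadruplicate for 18 h. The readout was luciferase luminescence as fold over vehicle, reported as mean ± s.e.m. (n=4) from 2 independent experiments, one-way ANOVA.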

Data set [11] relates to SK-N-BE(2). The data set can be described thus: Cytotoxicity in human SKNBE2 cells assessed as reduction in cell viability at 0.01 to 1 uM incubated for 18 hrs by Cell Titer-Glo assay. Particulars: dose 0.01-1 µM. Put shortly: as §2
The test system of data set [12] is SKNBE2. The data set can be described thus: Modulation of Gal4-fused VP16 expressed in SKNBE(2) cells co-transfected with UAS repoter gene assessed as increase in luciferase activity at 0.01 to 1 uM incubated for 18 hrs by luciferase reporter gene assay. The following applies: Human alphaherpesvirus 2, filed as modulator, dose 0.01-1 µM. In short, it runs like this:
as §3

The target of data set [13] is Nuclear receptor subfamily 4 group A member 2 (Homo sapiens) (UniProt P43354). The data set can be described thus: Modulation of full length human Nurr1 expressed in SKNBE(2) cells co-transfected with luciferase reporter plasmid harboring NurRE response element assessed as increase in luciferase activity incubated for 18 hrs by luciferase reporter gene assay. The following applies: SKNBE2, filed as modulator, dose 0.01-1 µM.

For data set [14] the target is unchanged. The data set is described as follows: Modulation of full length human Nurr1 expressed in PC12 cells co-transfected with RXRalpha and luciferase reporter plasmid harboring NurRE response element assessed as increase in luciferase activity incubated for 18 hrs by luciferase reporter gene assay. Particulars: PC-12, filed as modulator, dose 0.01-1 µM. Put shortly:
(§4)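 PC12 cells were grown at 37°C and 5% CO2 in […] medium with 15% horse serum and 2.5% FBS. They were transfected with full-length Nurr1 (1 μg) plus full-length RXRα (1 μg) and 3xNBRE- or 3xNurRE-luciferase reporter (6 μg) for 18 h, then replated at 10,000 cells/well for 4 h. Ligand or vehicle (water, ethanol or DMSO) was added in quadruplicate for 18 h. Luminescence was read as fold change over vehicle. Results are mean ± s.e.m., n=4, from 2 independent experiments, analysed by one-way ANOVA against vehicle.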

Data set [15] has the same target. The data set is described as follows: Modulation of full length human Nurr1 expressed in PC12 cells co-transfected with luciferase reporter plasmid harboring NBRE response element assessed as increase in luciferase activity incubated for 18 hrs by luciferase reporter gene assay. Particulars: PC-12, filed as modulator, dose 0.01-1 µM. Put shortly: (§5)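 Here PC12 cells (FK-12 medium, 15% horse serum, 2.5% FBS, 37°C, 5% CO2) received full-length Nurr1 (2 μg) without RXRα, plus 3xNBRE- or 3xNurRE-luciferase reporter (6 μg), for 18 h. Cells were replated at 10,000/well for 4 h, then treated with ligand or vehicle in quadruplicate for 18 h. Luciferase luminescence was normalized to vehicle-treated cells. Results are mean ± s.e.m. (n=4) from 2 independent experiments, with one-way ANOVA against vehicle.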

Data set [16] has the same target. The data set can be described thus: Modulation of full length human Nurr1 expressed in PC12 cells co-transfected with RXRalpha and luciferase reporter plasmid harboring NBRE response element assessed as increase in luciferase activity incubated for 18 hrs by luciferase reporter gene assay. Particulars: PC-12, filed as modulator, dose 0.01-1 µM. In short, it runs like this:
as §4

Data set [17] shares this target. The data set is described as follows: Modulation of full length human Nurr1 expressed in PC12 cells co-transfected with luciferase reporter plasmid harboring NurRE response element assessed as increase in luciferase activity incubated for 18 hrs by luciferase reporter gene assay. The following applies: PC-12, filed as modulator, dose 0.01-1 µM. In short, it runs like this:
as §5

In data set [18] the test system is SK-N-BE(2). The data set can be described thus: Cytotoxicity in human SKNBE2 cells assessed as reduction in cell viability at 0.5 to 5 uM incubated for 18 hrs by Cell Titer-Glo assay. The following applies: dose 0.5-5 µM. In short, it runs like this:
as §2

The subject of data set [19] is PC-12. The data set can be described thus: Cytotoxicity in rat PC-12 cells assessed as reduction in cell viability at 0.5 to 5 uM incubated for 18 hrs by Cell Titer-Glo assay. Particulars: pc-12, 18 h, dose 0.5-5 µM. In short, it runs like this:
as §2

Data set [20] concerns HEK-293T. The data set can be described thus: Cytotoxicity in human HEK293T cells assessed as reduction in cell viability at 0.5 to 5 uM incubated for 18 hrs by Cell Titer-Glo assay. Particulars: dose 0.5-5 µM. Put shortly:
as §2

The source made the active and inactive calls. The rule behind the calls is not given here.

Sequence of Nuclear receptor subfamily 4 group A member 2 (Homo sapiens) (P43354 whole entry): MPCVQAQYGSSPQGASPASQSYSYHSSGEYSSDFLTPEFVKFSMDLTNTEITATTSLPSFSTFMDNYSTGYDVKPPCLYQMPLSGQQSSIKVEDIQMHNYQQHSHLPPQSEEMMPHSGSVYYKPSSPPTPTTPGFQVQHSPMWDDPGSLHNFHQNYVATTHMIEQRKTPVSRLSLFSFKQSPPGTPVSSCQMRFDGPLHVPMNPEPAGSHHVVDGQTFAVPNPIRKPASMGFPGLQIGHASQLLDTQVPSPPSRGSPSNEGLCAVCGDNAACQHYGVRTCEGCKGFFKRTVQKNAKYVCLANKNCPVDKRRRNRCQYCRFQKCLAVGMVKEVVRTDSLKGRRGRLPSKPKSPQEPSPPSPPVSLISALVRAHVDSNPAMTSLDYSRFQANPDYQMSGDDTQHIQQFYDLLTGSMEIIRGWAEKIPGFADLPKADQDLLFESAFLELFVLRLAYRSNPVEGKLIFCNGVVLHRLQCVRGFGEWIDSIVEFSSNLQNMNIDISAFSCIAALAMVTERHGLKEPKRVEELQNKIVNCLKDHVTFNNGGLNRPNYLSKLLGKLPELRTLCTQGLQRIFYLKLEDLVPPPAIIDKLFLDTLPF

With `O=C(Nc1ccccc1)c1cn2cc(-c3ccccn3)ccc2n1`, the Activity entry in [1] was “Dose-Dependent Effect”; in data set [2] it was “Dose-Dependent Effect”; in data set [3] it was “Dose-Dependent Effect”; in data set [4] it was “Non-Toxic”; in data set [5] it was “Dose-Dependent Effect”; in [6], “Non-Toxic”. In addition, the Activity entry in data set [9] was “Dose-Dependent Effect”; in data set [10] it was “Dose-Dependent Effect”; in data set [11] it was “Non-Toxic”; in data set [13], “Dose-Dependent Effect”; in data set [14] it was “Dose-Dependent Effect”; in [15], “Dose-Dependent Effect”. The Activity entry in [16] and in [17] was “Dose-Dependent Effect” throughout. Also, the result in [7], in data set [8] and in [12] was Active.
Regarding `O=C(O)c1ccc2nc(-c3ccc(F)cc3)[nH]c2c1`, the Activity entry in data set [18], in data set [19] and in data set [20] was “Non-Toxic” in each case.

Values taken from ChEMBL document CHEMBL5030505, “Assessment of NR4A Ligands That Directly Bind and Modulate the Orphan Nuclear Receptor Nurr1” (J Med Chem, 2020).
